The source made the active and inactive calls. No cut-off for these calls is given here.
Legend:
Nucleic Acid [1] = test: Binding affinity to 14mer DNA assessed as change in melting temperature by spectrophotometry; type: nucleic-acid assay
In short: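 Thermal melting of 14-mer oligonucleotide duplexes (HRE or ARE sequence) with and without polyamide, read by UV spectrophotometry in 1 cm quartz cuvettes with a thermostatted holder. Buffer was 10 mM sodium cacodylate, 10 mM KCl, 10 mM MgCl2, 5 mM CaCl2, pH 7.0. ΔTm is taken relative to the free duplex.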

LNCaP [2] = test: Cytotoxicity against human LNCAP cells assessed as cell viability at 0.01 to 30 uM after 48 hrs by WST1 assay; type: functional
In short: (§1)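 LNCaP cells were seeded at 10-15 × 10^2 per well and allowed to settle 48 h before polyamide was added as 2× media solutions (DMSO <0.1%). After 48 h exposure, media was replaced and cells recovered 24 h. WST-1 was added for 30 min and A450 read. Wells were corrected for media-only background and normalized to untreated controls.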

Nucleic Acid [3] = test: Binding affinity to 5'-TTGCAGAACAGCAA-3' sequence of DNA assessed as change in melting temperature by spectrophotometry; type: nucleic-acid assay
LNCaP [4] = test: Cytotoxicity against human LNCAP cells after 48 hrs by WST1 assay; type: functional, cell-based; in short: as §1
LNCaP [5] = test: Inhibition of dihydrotestosterone-induced prostate specific antigen expression in human LNCAP cells at 5 uM by quantitative RT-PCR analysis; type: functional
In short: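 LNCaP cells were induced with 1 nM DHT and PSA mRNA measured by quantitative real-time RT-PCR. Oxime-linked polyamides were given at 5, 1 and 0.1 μM, and unconjugated controls at 5 μM, with DMSO ≤0.1%. Expression was normalized to untreated DHT-induced cells; uninduced and DMSO controls were included.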

Nucleic Acid [6] = test: Binding affinity to 5'-GTGCATACGTGGGC-3' sequence of DNA assessed as change in melting temperature by spectrophotometry; type: nucleic-acid assay
U-251 = test: Inhibition of desferrioxamine-induced VEGF mRNA expression in human U251 cells at 1 uM by quantitative RT-PCR analysis; type: functional
In short: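 In U251 cells, induced VEGF mRNA was quantified by real-time RT-PCR after polyamide at 1, 0.2 and 0.02 μM, with DMSO ≤0.1%. Values were normalized to untreated induced cells; uninduced and DMSO-vehicle controls were run alongside.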

## CN(C)CCCNC(=O)CCNC(=O)c1cc(NC(=O)c2cc(NC(=O)c3nc(NC(=O)c4cc(NC(=O)[C@H](N)CCNC(=O)c5nc(NC(=O)c6cc(NC(=O)c7cc(NC(=O)c8nccn8C)cn7C)cn6C)cn5C)cn4C)cn3C)cn2C)cn1C
Nucleic Acid [1]
  ΔTm: 3.6 °C

## Cn1cc(NC(=O)c2cc(NC(=O)c3cc(NC(=O)c4nc(NC(=O)[C@H](N)CCNC(=O)c5cc(NC(=O)c6cc(NC(=O)c7cc(NC(=O)c8nccn8C)cn7C)cn6C)cn5C)cn4C)cn3C)cn2C)cc1C(=O)NCCCCCCCNC(=O)c1cccc(C(=O)O)c1
LNCaP [2]
  Activity: <50%
Nucleic Acid [3]
  ΔTm: 10.4 °C
LNCaP [4]
  IC50: > 30 µM

## Cn1cc(NC(=O)c2cc(NC(=O)c3cc(NC(=O)c4nc(NC(=O)[C@H](N)CCNC(=O)c5cc(NC(=O)c6cc(NC(=O)c7cc(NC(=O)c8nccn8C)cn7C)cn6C)cn5C)cn4C)cn3C)cn2C)cc1C(=O)NCCCON
Nucleic Acid [3]
  ΔTm: 11.2 °C
LNCaP [5]
  inhibition at 5 µM: 50%

## CN(CCCN)CCCNC(=O)c1cc(NC(=O)c2cc(NC(=O)c3nc(NC(=O)c4cc(NC(=O)[C@H](N)CCNC(=O)c5nc(NC(=O)c6cc(NC(=O)c7cc(NC(=O)c8nccn8C)cn7C)cn6C)cn5C)cn4C)cn3C)cn2C)cn1C
Nucleic Acid [1]
  ΔTm: 6.4 °C

## CN(CCCN)CCCNC(=O)c1cc(NC(=O)c2cc(NC(=O)c3nc(NC(=O)c4cc(NC(=O)[C@H](N)CCNC(=O)c5nc(NC(=O)c6cc(NC(=O)c7cc(NC(=O)c8sccc8Cl)cn7C)cn6C)cn5C)cn4C)cn3C)cn2C)cn1C
Nucleic Acid [6]
  ΔTm: 14.8 °C

## Cn1cc(NC(=O)c2cc(NC(=O)c3cc(NC(=O)c4nc(NC(=O)[C@H](N)CCNC(=O)c5cc(NC(=O)c6cc(NC(=O)c7cc(NC(=O)c8nccn8C)cn7C)cn6C)cn5C)cn4C)cn3C)cn2C)cc1C(=O)NCCCCCCCN
Nucleic Acid [3]
  ΔTm: 14.3 °C

## Cn1cc(NC(=O)c2cc(NC(=O)c3nc(NC(=O)c4cc(NC(=O)[C@H](N)CCNC(=O)c5nc(NC(=O)c6cc(NC(=O)c7cc(NC(=O)c8sccc8Cl)cn7C)cn6C)cn5C)cn4C)cn3C)cn2C)cc1C(=O)NCCCNC(=O)c1cccc(C(=O)O)c1
Nucleic Acid [6]
  ΔTm: 9.5 °C

## Cn1cc(NC(=O)c2cc(NC(=O)c3nc(NC(=O)c4cc(NC(=O)[C@H](N)CCNC(=O)c5nc(NC(=O)c6cc(NC(=O)c7cc(NC(=O)c8nccn8C)cn7C)cn6C)cn5C)cn4C)cn3C)cn2C)cc1C(=O)NCCCNC(=O)c1cccc(C(=O)O)c1
Nucleic Acid [1]
  ΔTm: 1.5 °C
LNCaP [2]
  Activity: <50%

## Cn1cc(NC(=O)c2cc(NC(=O)c3nc(NC(=O)c4cc(NC(=O)[C@H](N)CCNC(=O)c5nc(NC(=O)c6cc(NC(=O)c7cc(NC(=O)c8sccc8Cl)cn7C)cn6C)cn5C)cn4C)cn3C)cn2C)cc1C(=O)NCCCON
Nucleic Acid [6]
  ΔTm: 10.6 °C

## CN(C)CCCNC(=O)CCNC(=O)c1cc(NC(=O)c2cc(NC(=O)c3cc(NC(=O)c4nc(NC(=O)[C@H](N)CCNC(=O)c5nc(NC(=O)c6cc(NC(=O)c7nc(NC(=O)c8nccn8C)cn7C)cn6C)cn5C)cn4C)cn3C)cn2C)cn1C
Nucleic Acid [6]
  ΔTm: 1.6 °C

## Cn1cc(NC(=O)c2cc(NC(=O)c3nc(NC(=O)c4cc(NC(=O)[C@H](N)CCNC(=O)c5nc(NC(=O)c6cc(NC(=O)c7cc(NC(=O)c8sccc8Cl)cn7C)cn6C)cn5C)cn4C)cn3C)cn2C)cc1C(=O)NCCCCCCCNC(=O)c1cccc(C(=O)O)c1
Nucleic Acid [6]
  ΔTm: 9 °C

## CN(C)CCCNC(=O)CCNC(=O)c1cc(NC(=O)c2cc(NC(=O)c3cc(NC(=O)c4nc(NC(=O)[C@H](N)CCNC(=O)c5cc(NC(=O)c6cc(NC(=O)c7cc(NC(=O)c8nccn8C)cn7C)cn6C)cn5C)cn4C)cn3C)cn2C)cn1C
Nucleic Acid [3]
  ΔTm: 14.3 °C

## CN(C)CCCNC(=O)CCNC(=O)c1cc(NC(=O)c2cc(NC(=O)c3nc(NC(=O)c4cc(NC(=O)[C@H](N)CCNC(=O)c5nc(NC(=O)c6cc(NC(=O)c7cc(NC(=O)c8sccc8Cl)cn7C)cn6C)cn5C)cn4C)cn3C)cn2C)cn1C
Nucleic Acid [6]
  ΔTm: 12.4 °C

## Cn1cc(NC(=O)c2cc(NC(=O)c3nc(NC(=O)c4cc(NC(=O)[C@H](N)CCNC(=O)c5nc(NC(=O)c6cc(NC(=O)c7cc(NC(=O)c8nccn8C)cn7C)cn6C)cn5C)cn4C)cn3C)cn2C)cc1C(=O)NCCCN
Nucleic Acid [1]
  ΔTm: 5.3 °C

## CN(CCCNC(=O)c1cccc(C(=O)O)c1)CCCNC(=O)c1cc(NC(=O)c2cc(NC(=O)c3cc(NC(=O)c4nc(NC(=O)[C@H](N)CCNC(=O)c5nc(NC(=O)c6cc(NC(=O)c7nc(NC(=O)c8nccn8C)cn7C)cn6C)cn5C)cn4C)cn3C)cn2C)cn1C
Nucleic Acid [1]
  ΔTm: 0.9 °C

## Cn1cc(NC(=O)c2cc(NC(=O)c3cc(NC(=O)c4nc(NC(=O)[C@H](N)CCNC(=O)c5cc(NC(=O)c6cc(NC(=O)c7cc(NC(=O)c8nccn8C)cn7C)cn6C)cn5C)cn4C)cn3C)cn2C)cc1C(=O)NCCCNC(=O)c1cccc(C(=O)O)c1
LNCaP [2]
  Activity: <50%
Nucleic Acid [3]
  ΔTm: 11.1 °C
LNCaP [4]
  IC50: > 30 µM

## CN(CCCNC(=O)c1cccc(C(=O)O)c1)CCCNC(=O)c1cc(NC(=O)c2cc(NC(=O)c3nc(NC(=O)c4cc(NC(=O)[C@H](N)CCNC(=O)c5nc(NC(=O)c6cc(NC(=O)c7cc(NC(=O)c8nccn8C)cn7C)cn6C)cn5C)cn4C)cn3C)cn2C)cn1C
Nucleic Acid [1]
  ΔTm: 4 °C
LNCaP [2]
  Activity: <50%

## Cn1cc(NC(=O)c2cc(NC(=O)c3cc(NC(=O)c4nc(NC(=O)[C@H](N)CCNC(=O)c5cc(NC(=O)c6cc(NC(=O)c7cc(NC(=O)c8nccn8C)cn7C)cn6C)cn5C)cn4C)cn3C)cn2C)cc1C(=O)NCCCN
Nucleic Acid [3]
  ΔTm: 16.2 °C

## Cn1cc(NC(=O)c2cc(NC(=O)c3cc(NC(=O)c4nc(NC(=O)[C@H](N)CCNC(=O)c5nc(NC(=O)c6cc(NC(=O)c7nc(NC(=O)c8nccn8C)cn7C)cn6C)cn5C)cn4C)cn3C)cn2C)cc1C(=O)NCCCNC(=O)c1cccc(C(=O)O)c1
Nucleic Acid [1]
  ΔTm: 0.5 °C

## Cn1cc(NC(=O)c2cc(NC(=O)c3nc(NC(=O)c4cc(NC(=O)[C@H](N)CCNC(=O)c5nc(NC(=O)c6cc(NC(=O)c7cc(NC(=O)c8nccn8C)cn7C)cn6C)cn5C)cn4C)cn3C)cn2C)cc1C(=O)NCCCCCCCN
Nucleic Acid [1]
  ΔTm: -0.9 °C

## Cn1cc(NC(=O)c2cc(NC(=O)c3cc(NC(=O)c4nc(NC(=O)[C@H](N)CCNC(=O)c5nc(NC(=O)c6cc(NC(=O)c7nc(NC(=O)c8nccn8C)cn7C)cn6C)cn5C)cn4C)cn3C)cn2C)cc1C(=O)NCCCN
Nucleic Acid [1]
  ΔTm: 4.1 °C

## Cn1cc(NC(=O)c2cc(NC(=O)c3cc(NC(=O)c4nc(NC(=O)[C@H](N)CCNC(=O)c5nc(NC(=O)c6cc(NC(=O)c7nc(NC(=O)c8nccn8C)cn7C)cn6C)cn5C)cn4C)cn3C)cn2C)cc1C(=O)NCCCCCCCN
Nucleic Acid [1]
  ΔTm: 2.1 °C

## Cn1cc(NC(=O)c2cc(NC(=O)c3nc(NC(=O)c4cc(NC(=O)[C@H](N)CCNC(=O)c5nc(NC(=O)c6cc(NC(=O)c7cc(NC(=O)c8nccn8C)cn7C)cn6C)cn5C)cn4C)cn3C)cn2C)cc1C(=O)NCCCCCCCNC(=O)c1cccc(C(=O)O)c1
Nucleic Acid [1]
  ΔTm: 2.6 °C
LNCaP [2]
  Activity: <50%

## Cn1cc(NC(=O)c2cc(NC(=O)c3cc(NC(=O)c4nc(NC(=O)[C@H](N)CCNC(=O)c5nc(NC(=O)c6cc(NC(=O)c7nc(NC(=O)c8nccn8C)cn7C)cn6C)cn5C)cn4C)cn3C)cn2C)cc1C(=O)NCCCCCCCNC(=O)c1cccc(C(=O)O)c1
Nucleic Acid [1]
  ΔTm: 0.7 °C

## CN(CCCN)CCCNC(=O)c1cc(NC(=O)c2cc(NC(=O)c3cc(NC(=O)c4nc(NC(=O)[C@H](N)CCNC(=O)c5nc(NC(=O)c6cc(NC(=O)c7nc(NC(=O)c8nccn8C)cn7C)cn6C)cn5C)cn4C)cn3C)cn2C)cn1C
Nucleic Acid [1]
  ΔTm: 3.1 °C

## Cn1cc(NC(=O)c2cc(NC(=O)c3nc(NC(=O)c4cc(NC(=O)[C@H](N)CCNC(=O)c5nc(NC(=O)c6cc(NC(=O)c7cc(NC(=O)c8nccn8C)cn7C)cn6C)cn5C)cn4C)cn3C)cn2C)cc1C(=O)NCCCON
Nucleic Acid [1]
  ΔTm: 2 °C
LNCaP [5]
  inhibition at 5 µM: 10%

## Cn1cc(NC(=O)c2cc(NC(=O)c3cc(NC(=O)c4nc(NC(=O)[C@H](N)CCNC(=O)c5nc(NC(=O)c6cc(NC(=O)c7nc(NC(=O)c8nccn8C)cn7C)cn6C)cn5C)cn4C)cn3C)cn2C)cc1C(=O)NCCCON
Nucleic Acid [1]
  ΔTm: 0.1 °C

## CN(CCCNC(=O)c1cccc(C(=O)O)c1)CCCNC(=O)c1cc(NC(=O)c2cc(NC(=O)c3nc(NC(=O)c4cc(NC(=O)[C@H](N)CCNC(=O)c5nc(NC(=O)c6cc(NC(=O)c7cc(NC(=O)c8sccc8Cl)cn7C)cn6C)cn5C)cn4C)cn3C)cn2C)cn1C
Nucleic Acid [6]
  ΔTm: 11.7 °C
U-251
  inhibition: Active

## CN(CCCN)CCCNC(=O)c1cc(NC(=O)c2cc(NC(=O)c3cc(NC(=O)c4nc(NC(=O)[C@H](N)CCNC(=O)c5cc(NC(=O)c6cc(NC(=O)c7cc(NC(=O)c8nccn8C)cn7C)cn6C)cn5C)cn4C)cn3C)cn2C)cn1C
Nucleic Acid [3]
  ΔTm: 17.3 °C

## Cn1cc(NC(=O)c2cc(NC(=O)c3nc(NC(=O)c4cc(NC(=O)[C@H](N)CCNC(=O)c5nc(NC(=O)c6cc(NC(=O)c7cc(NC(=O)c8sccc8Cl)cn7C)cn6C)cn5C)cn4C)cn3C)cn2C)cc1C(=O)NCCCN
Nucleic Acid [6]
  ΔTm: 13.5 °C

## Cn1cc(NC(=O)c2cc(NC(=O)c3nc(NC(=O)c4cc(NC(=O)[C@H](N)CCNC(=O)c5nc(NC(=O)c6cc(NC(=O)c7cc(NC(=O)c8sccc8Cl)cn7C)cn6C)cn5C)cn4C)cn3C)cn2C)cc1C(=O)NCCCCCCCN
Nucleic Acid [6]
  ΔTm: 12.7 °C
